The source made the active and inactive calls. The calls are words filed in the database; no cut-off is given here.
Legend:
Aspergillus fumigatus [1] = experiment: Induction of change in NAP family protein level in iTRAQ-118 labelled cell wall fraction of drug-susceptible Aspergillus fumigatus KU80 delta-akuB at 0.12 ug/ml after 24 hrs in YPD medium by MS (MS/MS) analysis relative to control; assay type: functional
In short: (§1)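 Conidia at 1 × 10⁵/ml grown shaking at 37°C in YPD with or without 0.12 μg/ml caspofungin; mycelia filtered at 24 or 48 h. Secreted fraction taken from the filtrate; cell wall/plasma membrane pellet recovered after French-press lysis and a 5,000 × g spin. Proteins trypsin-digested and iTRAQ-labelled, drug vs no-drug channels at each time, then 2D LC-MS/MS. Protein ratio is the median of ratios from uniquely assigned peptides after median normalization.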

Aspergillus fumigatus [2] = experiment: Induction of change in isocitrate dehydrogenase Idp1, putative protein level in iTRAQ-116 labelled secreted fraction of drug-susceptible Aspergillus fumigatus KU80 delta-akuB at 0.12 ug/ml after 48 hrs in YPD medium by MS (MS/MS) analysis relative to control; assay type: functional
In short: (§2)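 Conidia (1 × 10⁵/ml) grown in YPD, 37°C, 225 rpm, ± 0.12 μg/ml caspofungin; filtrate taken as secreted fraction, French-press lysate 5,000 × g pellet as cell wall/plasma membrane. Trypsin digests 8-plex iTRAQ-labelled (drug-free channels as references), pooled, 2D-chromatography, MS/MS. Median-normalized; protein ratio = median of unique-peptide ratios, log2 normalized.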

Aspergillus fumigatus [3] = experiment: Induction of change in hypothetical protein locus AFUA_5G14680 level in iTRAQ-116 labelled secreted fraction of drug-susceptible Aspergillus fumigatus KU80 delta-akuB at 0.12 ug/ml after 48 hrs in YPD medium by MS (MS/MS) analysis relative to control; assay type: functional; in short: as §2
Aspergillus fumigatus [4] = experiment: Induction of change in IgE-binding gene expression in drug-susceptible Aspergillus fumigatus KU80 delta-akuB at 0.12 ug/ml after 48 hrs in YPD medium by microarray analysis relative to control; assay type: functional
In short: (§3)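 Mycelia grown in YPD ± 0.12 μg/ml caspofungin (1 × 10⁵ conidia/ml, 37°C, shaking) and harvested at 24 or 48 h. Total RNA extracted, DNase-treated and quality-checked; 2 μg labelled per TIGR SOP M007 and hybridized to whole-genome arrays. Three independent experiments with dye flip (6 replicates); drug vs untreated fold change.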

Aspergillus fumigatus [5] = experiment: Induction of change in choline oxidase (CodA), putative protein level in iTRAQ-116 labelled secreted fraction of drug-susceptible Aspergillus fumigatus KU80 delta-akuB at 0.12 ug/ml after 48 hrs in YPD medium by MS (MS/MS) analysis relative to control; assay type: functional; in short: as §1
Aspergillus fumigatus [6] = experiment: Induction of change in tripeptidyl-peptidase (TppA), putative protein level in iTRAQ-116 labelled secreted fraction of drug-susceptible Aspergillus fumigatus KU80 delta-akuB at 0.12 ug/ml after 48 hrs in YPD medium by MS (MS/MS) analysis relative to control; assay type: functional; in short: as §2
Aspergillus fumigatus [7] = experiment: Induction of change in ribosomal protein L29/heparin/heparan sulfate interacting gene expression in drug-susceptible Aspergillus fumigatus KU80 delta-akuB at 0.12 ug/ml after 24 hrs in YPD medium by microarray analysis relative to control; assay type: functional
In short: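 Mycelia grown from 1 × 10⁵ conidia/ml in YPD at 37°C, 225 rpm, with or without 0.12 μg/ml caspofungin. Total RNA extracted, DNase-treated; 2 μg labelled per TIGR SOP M007 for whole-genome array hybridization. Three independent experiments with dye flip (6 replicates); >2-fold change deemed significant.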

Aspergillus fumigatus [8] = experiment: Induction of change in Ribosomal L28e protein family protein level in iTRAQ114 labelled secreted fraction of drug-susceptible Aspergillus fumigatus KU80 delta-akuB at 0.12 ug/ml after 24 hrs in YPD medium by MS (MS/MS) analysis relative to control; assay type: functional; in short: as §1
Aspergillus fumigatus [9] = experiment: Induction of change in outer mitochondrial membrane protein porin protein level in iTRAQ-116 labelled secreted fraction of drug-susceptible Aspergillus fumigatus KU80 delta-akuB at 0.12 ug/ml after 48 hrs in YPD medium by MS (MS/MS) analysis relative to control; assay type: functional; in short: as §2
Aspergillus fumigatus [10] = experiment: Induction of change in 60s ribosomal protein L24, putative protein level in iTRAQ114 labelled cell wall fraction of drug-susceptible Aspergillus fumigatus KU80 delta-akuB at 0.12 ug/ml after 24 hrs in YPD medium by MS (MS/MS) analysis relative to control; assay type: functional; in short: as §1
Aspergillus fumigatus [11] = experiment: Induction of change in hypothetical gene locus AFUA_4G11270 expression in drug-susceptible Aspergillus fumigatus KU80 delta-akuB at 0.12 ug/ml after 48 hrs in YPD medium by microarray analysis relative to control; assay type: functional; in short: as §3
Aspergillus fumigatus [12] = experiment: Induction of change in cytosolic small ribosomal subunit S4, putative gene expression in drug-susceptible Aspergillus fumigatus KU80 delta-akuB at 0.12 ug/ml after 24 hrs in YPD medium by microarray analysis relative to control; assay type: functional; in short: as §3
Aspergillus fumigatus [13] = experiment: Induction of change in 14-alpha sterol demethylase Cyp51A protein level in iTRAQ-118 labelled cell wall fraction of drug-resistant Aspergillus fumigatus EMFR-S678P at 0.12 ug/ml after 24 hrs in YPD medium by MS (MS/MS) analysis relative to control; assay type: functional, organism-based
In short: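 Conidia at 1 × 10⁵/ml were grown at 37°C, shaking at 225 rpm, in YPD with or without 0.12 μg/ml caspofungin for 24 or 48 h. The culture filtrate was kept as the secreted fraction. Mycelia were lysed by French press in HEPES/glycerol/EDTA/PMSF/DTT buffer, and the 5,000 × g pellet was washed to give CW/PM. Proteins were reduced, alkylated and trypsin-digested at 37°C overnight, then iTRAQ-labelled and run by 2D LC-MS/MS. Ratios are the median of unique-peptide ratios, median-normalized, versus the no-drug control.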

Aspergillus fumigatus [14] = experiment: Induction of change in 60S ribosomal protein L7 protein level in iTRAQ114 labelled cell wall fraction of drug-susceptible Aspergillus fumigatus KU80 delta-akuB at 0.12 ug/ml after 24 hrs in YPD medium by MS (MS/MS) analysis relative to control; assay type: functional; in short: as §1
Aspergillus fumigatus [15] = experiment: Induction of change in PT repeat family protein level in iTRAQ114 labelled secreted fraction of drug-susceptible Aspergillus fumigatus KU80 delta-akuB at 0.12 ug/ml after 24 hrs in YPD medium by MS (MS/MS) analysis relative to control; assay type: functional; in short: as §1
Aspergillus fumigatus [16] = experiment: Induction of change in cell wall glucanase (Utr2), putative protein level in iTRAQ-118 labelled cell wall fraction of drug-susceptible Aspergillus fumigatus KU80 delta-akuB at 0.12 ug/ml after 24 hrs in YPD medium by MS (MS/MS) analysis relative to control; assay type: functional; in short: as §1
Aspergillus fumigatus [17] = experiment: Induction of change in translation elongation factor eEF-3, putative protein level in iTRAQ-118 labelled cell wall fraction of drug-susceptible Aspergillus fumigatus KU80 delta-akuB at 0.12 ug/ml after 24 hrs in YPD medium by MS (MS/MS) analysis relative to control; assay type: functional; in short: as §2
Aspergillus fumigatus [18] = experiment: Induction of change in 60S ribosomal protein L10 protein level in iTRAQ-118 labelled cell wall fraction of drug-susceptible Aspergillus fumigatus KU80 delta-akuB at 0.12 ug/ml after 24 hrs in YPD medium by MS (MS/MS) analysis relative to control; assay type: functional; in short: as §1

SMILES: CC[C@H](C)C[C@H](C)CCCCCCCCC(=O)N[C@H]1C[C@@H](O)[C@@H](NCCN)NC(=O)[C@@H]2[C@@H](O)CCN2C(=O)[C@H]([C@H](O)CCN)NC(=O)[C@H]([C@H](O)[C@@H](O)c2ccc(O)cc2)NC(=O)[C@@H]2C[C@@H](O)CN2C(=O)[C@H]([C@@H](C)O)NC1=O [CASPOFUNGIN]
- fold change (FC) (Aspergillus fumigatus [1]): 2.8
- fold change (FC) (Aspergillus fumigatus [2]): -6.1
- fold change (FC) (Aspergillus fumigatus [3]): -2.5
- fold change (FC) (Aspergillus fumigatus [4]): 7.6
- fold change (FC) (Aspergillus fumigatus [5]): -2
- fold change (FC) (Aspergillus fumigatus [6]): 3.2
- fold change (FC) (Aspergillus fumigatus [7]): 6.5
- fold change (FC) (Aspergillus fumigatus [8]): -1.6
- fold change (FC) (Aspergillus fumigatus [9]): -1.2
- fold change (FC) (Aspergillus fumigatus [10]): 1.5
- fold change (FC) (Aspergillus fumigatus [11]): 3.7
- fold change (FC) (Aspergillus fumigatus [12]): 3.8
- Activity (Aspergillus fumigatus [13]): inactive
- fold change (FC) (Aspergillus fumigatus [14]): 2
- fold change (FC) (Aspergillus fumigatus [15]): -3.5
- fold change (FC) (Aspergillus fumigatus [16]): -3
- fold change (FC) (Aspergillus fumigatus [17]): 2.1
- fold change (FC) (Aspergillus fumigatus [18]): 2.3

— ChEMBL document CHEMBL1687827, “Profiling the Aspergillus fumigatus proteome in response to caspofungin” (2011)
